Data reported in ChEMBL document CHEMBL1123213, “Neuroleptic activity of chiral trans-hexahydro-gamma-carbolines” (J Med Chem, 1986).

Key:
Dopamine receptor [1] = experiment: Inhibition of [3H]spiroperidol (0.5 nM) binding to dopamine receptor from rat striatal membrane.
Rattus norvegicus [2] = experiment: Compound was tested for the antagonistic activity against amphetamine-induced stereotypy in rats; (5 mg/kg administered ip 5 hr after the test compound).; format: functional
Outline: (§1)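 Rats housed singly in covered compartments, briefly acclimated, then dosed sc in groups of five at doses spaced 0.5 log unit (1, 3.2, 10, 32 mg/kg). d-Amphetamine sulfate 5 mg/kg ip given 1, 5 and 24 h later. Behaviour scored on a six-point scale 1 h after each challenge. ED50 by linear regression or by inspection; no fiducial limits.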

Rattus norvegicus [3] = experiment: Antagonistic activity against amphetamine-induced stereotypy in rats; (5 mg/kg administered ip 1 hr after the test compound).; format: functional; outline: as §1
Rattus norvegicus [4] = experiment: Compound was tested for the antagonistic activity against amphetamine-induced stereotypy in rats; (5 mg/kg administered ip 24 hr after the test compound).; format: functional; outline: as §1
Mus musculus [5] = experiment: Compound was tested for the anticholinergic activity against tetrabenazine-treated mice; activity expressed as the pupil size at the dose of 32 mg/kg sc; format: functional; settings: route subcutaneous
Rattus norvegicus [6] = experiment: Compound was tested for the antagonistic activity against amphetamine-induced stereotypy in rats; (5 mg/kg administered ip 24 hr after the test compound); format: functional; outline: as §1
Rattus norvegicus [7] = experiment: Compound was tested for the antagonistic activity against amphetamine-induced stereotypy in rats; (5 mg/kg administered ip 5 hr after the test compound); format: functional; outline: as §1
Dopamine receptor [8] = experiment: Compound was tested for inhibition of [3H]spiroperidol (0.5 nM) binding to dopamine receptor from rat striatal membrane; Insoluble
Rattus norvegicus [9] = species: Rattus norvegicus; experiment: Compound was tested for the antagonistic activity against amphetamine-induced stereotypy in rat.; format: functional; outline: as §1
Rattus norvegicus [10] = experiment: Compound was tested for the antagonistic activity against amphetamine-induced stereotypy in rats; (5 mg/kg administered ip 5 after the test compound).; format: functional; outline: as §1
Mus musculus [11] = experiment: Compound was tested for the anticholinergic activity against tetrabenazine-treated mice; activity expressed as the pupil size at the dose of 1 mg/kg sc; settings: route subcutaneous
Mus musculus [12] = experiment: Compound was tested for the anticholinergic activity against tetrabenazine-treated mice; activity expressed as the pupil size at the dose of 100 mg/kg sc; format: functional; settings: route subcutaneous
Outline: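 Groups of five mice dosed sc with test compound, then 1 h later tetrabenazine 32 mg/kg ip. After 30 min, pupil size measured with a binocular microscope; reticle readings converted to mm. Reported as mean ± SD pupil size (mm). Vehicle-pretreated tetrabenazine control groups of five run alongside.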

Mus musculus [13] = experiment: Compound was tested for the anticholinergic activity against tetrabenazine-treated mice; activity expressed as the pupil size at the dose of 10 mg/kg sc; format: functional; settings: route subcutaneous
Outline: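 Mice in groups of five dosed sc, then given tetrabenazine 32 mg/kg ip 1 h later. Pupils measured 30 min afterward under a binocular microscope, with reticle readings converted to mm. Reported as mean ± SD pupil size. Vehicle-pretreated tetrabenazine groups served as controls.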

[14] = Rattus norvegicus, ip, 1 h, read-out: ED50
[15] = Rattus norvegicus, ip, 24 h, read-out: ED50
[16] = Rattus norvegicus, ip, 5 h, read-out: ED50

| Structure (SMILES) | IC50 (Dopamine receptor [1]) [nM] | ED50 (Rattus norvegicus [2]) [mg/kg] | ED50 (Rattus norvegicus [3]; [14]) [mg/kg] | ED50 (Rattus norvegicus [4]) [mg/kg] | other results |
| --- | --- | --- | --- | --- | --- |
| OC(CCN1CC[C@H]2[C@H](C1)c1cc(F)ccc1N2c1ccc(F)cc1)(c1ccccc1)c1ccccc1 | 220 | > 10 | > 10 | – | – |
| O=C1CNC(=O)N1CCN1CCC2c3cc(F)ccc3N(c3ccc(F)cc3)C2C1 (configuration not stated) | 26 | 0.57 | 0.57 | > 32 | – |
| O=C1CNC(=O)N1CCCN1CCC2c3cc(F)ccc3N(c3ccc(F)cc3)C2C1 (configuration not stated) | 14 | 0.05 | 0.11 | > 0.32 | – |
| O=C(CCCN1CC[C@H]2[C@H](C1)c1cc(F)ccc1N2c1ccc(F)cc1)NC1CCCCC1 | 12 | 0.14 | 0.45 | 0.57 | Pupil size (Mus musculus [5]): 0.23 mm |
| Fc1ccc(N2c3ccc(F)cc3[C@H]3CNCC[C@@H]32)cc1 | 6.7 | – | 0.36 | – | ED50 (Rattus norvegicus [6]; [15]): > 10 mg/kg; ED50 (Rattus norvegicus [7]; [16]): 0.45 mg/kg |
| I.O=C(CCCN1CC[C@H]2[C@H](C1)c1cc(F)ccc1N2c1ccc(F)cc1)N(c1ccccc1)C1CCCCC1 | – | 1 | > 32 | < 32 | IC50 (Dopamine receptor [8]): Insoluble |
| Cl.O=C(Nc1ccccc1)OCCN1CC[C@H]2[C@H](C1)c1cc(F)ccc1N2c1ccc(F)cc1 | 45 | 0.45 | 0.57 | 2.3 | – |
| Cl.Fc1ccc(N(c2ccc(F)cc2)C2CCNCC2)cc1 | > 1000 | – | – | – | – |
| CN1CCC2C(C1)c1cc(F)ccc1N2c1ccc(F)cc1.Cl (configuration not stated) | 7.5 | – | – | – | ED50 (Rattus norvegicus [9]): 0.3 mg/kg |
| Cl.O=C1CNC(=O)N1CCCCCCN1CC[C@@H]2c3cc(F)ccc3N(c3ccc(F)cc3)[C@H]2C1 | 14 | 0.02 | 0.13 | 0.07 | – |
| Cl.O=C(NCCCCCCN1CCc2c(c3cc(F)ccc3n2-c2ccc(F)cc2)C1)c1ccccc1 | 8.5 | – | – | – | ED50 (Rattus norvegicus [9]): > 10 mg/kg |
| Cl.O=C1CNC(=O)N1CCCCCCN1CCc2c(n(-c3ccc(F)cc3)c3ccc(F)cc23)C1 | 5.8 | 0.75 | 1 | > 10 | – |
| Cl.O=C(O)CCCN1CCC2C(C1)c1cc(F)ccc1N2c1ccc(F)cc1 (configuration not stated) | 140 | – | – | – | ED50 (Rattus norvegicus [9]): 0.36 mg/kg |
| Cl.O=C(NCCCCCCN1CCC2C(C1)c1cc(F)ccc1N2c1ccc(F)cc1)c1ccccc1 (configuration not stated) | 13 | – | – | – | ED50 (Rattus norvegicus [9]): 0.1 mg/kg |
| Cl.OC(CCCN1CCC(N(c2ccc(F)cc2)c2ccc(F)cc2)CC1)c1ccc(F)cc1 (configuration not stated) | 1000 | – | – | – | – |
| CC(=O)NCCCCN1CCC2C(C1)c1cc(F)ccc1N2c1ccc(F)cc1.Cl (configuration not stated) | 13 | – | – | – | ED50 (Rattus norvegicus [9]): 0.006 mg/kg |
| Cl.O=C(CCCN1CCC(N(c2ccc(F)cc2)c2ccc(F)cc2)CC1)c1ccc(F)cc1 | 68 | – | > 32 | > 32 | – |
| Cl.O[C@H](CCCN1CCC2C(C1)c1cc(F)ccc1N2c1ccc(F)cc1)c1ccc(F)cc1 (some centres not stated) | 25 | 0.05 | 0.21 | 0.02 | – |
| Cl.O=C(CCCN1CC[C@H]2[C@H](C1)c1cc(F)ccc1N2c1ccc(F)cc1)Nc1ccccc1 | 19 | – | 0.45 | 1.8 | Pupil size (Mus musculus [5]): 0.28 mm; ED50 (Rattus norvegicus [10]): 0.18 mg/kg |
| Cl.O=C(O)CCCN1CCc2c(c3cc(F)ccc3n2-c2ccc(F)cc2)C1 | > 320 | – | – | – | – |

| Structure (SMILES) | IC50 (Dopamine receptor [1]) [nM] | ED50 (Rattus norvegicus [2]) [mg/kg] | ED50 (Rattus norvegicus [3]; [14]) [mg/kg] | ED50 (Rattus norvegicus [4]) [mg/kg] | other results |
| --- | --- | --- | --- | --- | --- |
| Cl.O=C1CNC(=O)N1CCCCN1CC[C@@H]2c3cc(F)ccc3N(c3ccc(F)cc3)[C@H]2C1 | 12 | 0.018 | 0.057 | 0.18 | – |
| Cl.O=C1CNC(=O)N1CCCCCCN1CCC2c3cc(F)ccc3N(c3ccc(F)cc3)C2C1 (configuration not stated) | 9.4 | 0.033 | 0.18 | > 0.32 | – |
| CC(=O)NCCCCN1CCc2c(c3cc(F)ccc3n2-c2ccc(F)cc2)C1.Cl | 54 | – | – | – | ED50 (Rattus norvegicus [9]): > 3.2 mg/kg |
| Cl.O=C1CNC(=O)N1CCCCCN1CC[C@@H]2c3cc(F)ccc3N(c3ccc(F)cc3)[C@H]2C1 | 6 | 0.02 | 0.04 | 0.05 | – |
| CN1CCc2c(c3cc(F)ccc3n2-c2ccc(F)cc2)C1.Cl | – | – | – | – | ED50 (Rattus norvegicus [9]): > 1 mg/kg |
| Fc1ccc(N2c3ccc(F)cc3[C@@H]3CNCC[C@H]32)cc1 | 3200 | – | – | – | – |
| O=C(NCCN1CC[C@H]2[C@H](C1)c1cc(F)ccc1N2c1ccc(F)cc1)C(CO)c1ccccc1 (some centres not stated) | 35 | 0.89 | 2.8 | 32 | Pupil size (Mus musculus [5]): 0.23 mm |
| Fc1ccc(N2c3ccc(F)cc3[C@H]3CN(CCn4c5ccccc5c5ccccc54)CC[C@@H]32)cc1 | – | > 32 | > 32 | – | IC50 (Dopamine receptor [8]): Insoluble |
| Fc1ccc(-n2c3c(c4cc(F)ccc42)CNCC3)cc1 | 350 | – | > 10 | – | – |
| O[C@H](CCCN1CC[C@H]2[C@H](C1)c1cc(F)ccc1N2c1ccc(F)cc1)c1ccc(F)cc1 (stereo in doubt; 2a) | 25 | – | – | – | ED50 (Rattus norvegicus [6]): 0.02 mg/kg; ED50 (Rattus norvegicus [7]): 0.05 mg/kg; ED50 (Rattus norvegicus [3]): 0.21 mg/kg |
| O[C@H](CCCN1CC[C@H]2[C@H](C1)c1cc(F)ccc1N2c1ccc(F)cc1)c1ccc(F)cc1 (stereo in doubt; 2b) | 350 | – | – | – | ED50 (Rattus norvegicus [6]): >10 mg/kg; ED50 (Rattus norvegicus [7]): 5.7 mg/kg; ED50 (Rattus norvegicus [3]): >10 mg/kg |
| O[C@H](CCCN1CC[C@@H]2[C@@H](C1)c1cc(F)ccc1N2c1ccc(F)cc1)c1ccc(F)cc1 (stereo in doubt; 2c) | 22 | – | – | – | ED50 (Rattus norvegicus [6]): 0.02 mg/kg; ED50 (Rattus norvegicus [7]): 0.02 mg/kg; ED50 (Rattus norvegicus [3]): 0.05 mg/kg |
| O[C@H](CCCN1CC[C@@H]2[C@@H](C1)c1cc(F)ccc1N2c1ccc(F)cc1)c1ccc(F)cc1 (stereo in doubt; 2d) | 1800 | – | – | – | ED50 (Rattus norvegicus [6]): >10 mg/kg; ED50 (Rattus norvegicus [7]): 18.1 mg/kg; ED50 (Rattus norvegicus [3]): >10 mg/kg |
| CN1[C@@H]2CC[C@H]1C[C@@H](OC(=O)C(CO)c1ccccc1)C2.O=S(=O)(O)O (some centres not stated) [ATROPINE SULFATE] | – | – | – | – | Pupil size (Mus musculus [11]): 1.98 mm |
| CN1CCN(C2=Nc3cc(Cl)ccc3Nc3ccccc32)CC1 [CLOZAPINE] | – | – | – | – | Pupil size (Mus musculus [12]): 1.13 mm |
| CNCCCN1c2ccccc2CCc2ccccc21.Cl [DESIPRAMINE HYDROCHLORIDE] | – | – | – | – | Pupil size (Mus musculus [13]): 0.66 mm |
| OC(CCCN1CCc2c(c3cc(F)ccc3n2-c2ccc(F)cc2)C1)c1ccc(F)cc1 (configuration not stated) [FLUTROLINE] | 12 | – | 1 | – | ED50 (Rattus norvegicus [6]; [15]): 2.2 mg/kg; ED50 (Rattus norvegicus [7]; [16]): 0.15 mg/kg |
| O=C(CCCN1CCC(O)(c2ccc(Cl)cc2)CC1)c1ccc(F)cc1 [HALOPERIDOL] | – | – | 0.66 | – | ED50 (Rattus norvegicus [6]; [15]): > 10 mg/kg; ED50 (Rattus norvegicus [7]; [16]): 0.75 mg/kg |
| OC1(c2ccc(Cl)c(C(F)(F)F)c2)CCN(CCCC(c2ccc(F)cc2)c2ccc(F)cc2)CC1 [PENFLURIDOL] | 62 | – | ~32 | – | ED50 (Rattus norvegicus [6]; [15]): 3.9 mg/kg; ED50 (Rattus norvegicus [7]; [16]): 2.4 mg/kg |
